Values belong to the molecule of their own block, whether it stands above or below them.
Tests used:
Glucocorticoid receptor [1] = biological target: T1, Glucocorticoid receptor (Homo sapiens, UniProt P04150)
T1 sequence (P04150 whole entry): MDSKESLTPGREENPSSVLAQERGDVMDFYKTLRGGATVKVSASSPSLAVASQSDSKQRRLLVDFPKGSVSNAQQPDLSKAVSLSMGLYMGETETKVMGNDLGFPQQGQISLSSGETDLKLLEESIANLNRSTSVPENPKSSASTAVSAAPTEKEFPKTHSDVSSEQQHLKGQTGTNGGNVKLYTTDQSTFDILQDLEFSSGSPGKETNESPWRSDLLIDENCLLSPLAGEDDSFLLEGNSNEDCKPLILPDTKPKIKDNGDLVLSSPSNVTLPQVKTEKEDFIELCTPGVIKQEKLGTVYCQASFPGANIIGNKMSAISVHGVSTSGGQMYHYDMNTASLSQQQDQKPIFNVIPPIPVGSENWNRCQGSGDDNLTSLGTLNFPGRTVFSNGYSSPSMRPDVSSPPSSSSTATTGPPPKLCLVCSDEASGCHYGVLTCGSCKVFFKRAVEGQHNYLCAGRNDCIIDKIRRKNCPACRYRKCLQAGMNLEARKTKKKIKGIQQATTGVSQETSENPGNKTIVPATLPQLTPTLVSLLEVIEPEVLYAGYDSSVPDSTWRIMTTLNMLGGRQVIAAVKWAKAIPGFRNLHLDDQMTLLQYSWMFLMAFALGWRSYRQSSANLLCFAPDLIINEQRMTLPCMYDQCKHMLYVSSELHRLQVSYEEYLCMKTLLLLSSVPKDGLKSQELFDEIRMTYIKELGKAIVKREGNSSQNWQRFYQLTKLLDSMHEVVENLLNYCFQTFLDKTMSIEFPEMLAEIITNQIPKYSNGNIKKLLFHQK

Androgen receptor = biological target: T2, Androgen receptor (Homo sapiens, UniProt P10275); experiment: Displacement of [3H]mibolerone from human Androgen receptor
T2 sequence (P10275 whole entry): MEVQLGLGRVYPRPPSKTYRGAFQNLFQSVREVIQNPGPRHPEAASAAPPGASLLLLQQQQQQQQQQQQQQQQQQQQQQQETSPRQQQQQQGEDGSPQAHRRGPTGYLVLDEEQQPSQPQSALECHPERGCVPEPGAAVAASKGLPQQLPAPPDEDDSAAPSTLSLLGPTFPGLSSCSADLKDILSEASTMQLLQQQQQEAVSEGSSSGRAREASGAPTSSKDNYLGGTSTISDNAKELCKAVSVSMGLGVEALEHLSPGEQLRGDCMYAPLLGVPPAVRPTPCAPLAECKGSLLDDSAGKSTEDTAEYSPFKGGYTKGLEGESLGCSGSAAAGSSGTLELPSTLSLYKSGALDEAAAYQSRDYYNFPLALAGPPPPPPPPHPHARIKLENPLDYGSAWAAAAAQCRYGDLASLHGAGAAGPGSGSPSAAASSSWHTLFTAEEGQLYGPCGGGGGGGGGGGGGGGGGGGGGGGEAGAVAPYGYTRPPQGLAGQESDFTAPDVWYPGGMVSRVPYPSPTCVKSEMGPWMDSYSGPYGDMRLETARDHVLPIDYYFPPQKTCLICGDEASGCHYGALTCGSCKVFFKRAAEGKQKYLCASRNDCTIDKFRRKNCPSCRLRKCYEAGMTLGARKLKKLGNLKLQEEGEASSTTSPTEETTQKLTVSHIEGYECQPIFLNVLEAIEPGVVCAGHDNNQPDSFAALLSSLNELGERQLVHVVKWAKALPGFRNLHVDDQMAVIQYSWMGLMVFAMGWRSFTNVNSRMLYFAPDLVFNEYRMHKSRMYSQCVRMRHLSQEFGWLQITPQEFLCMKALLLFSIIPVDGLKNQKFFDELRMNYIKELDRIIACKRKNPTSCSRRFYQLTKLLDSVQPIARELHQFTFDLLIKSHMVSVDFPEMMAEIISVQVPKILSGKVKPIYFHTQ

Glucocorticoid receptor [2] = biological target: T1, Glucocorticoid receptor; experiment: Displacement of [3H]dexamethasone from human Glucocorticoid receptor (GR)
Glucocorticoid receptor [3] = biological target: T1, Glucocorticoid receptor; experiment: Effect on human Glucocorticoid receptor (GR) in a whole cell assay to measure functional cellular GR-antagonism (GRAF)
[4] = biological target: T3, Mineralocorticoid receptor (Homo sapiens, UniProt P08235); experiment: Displacement of [3H]aldosterone from human Mineralocorticoid receptor
T3 sequence (P08235 whole entry): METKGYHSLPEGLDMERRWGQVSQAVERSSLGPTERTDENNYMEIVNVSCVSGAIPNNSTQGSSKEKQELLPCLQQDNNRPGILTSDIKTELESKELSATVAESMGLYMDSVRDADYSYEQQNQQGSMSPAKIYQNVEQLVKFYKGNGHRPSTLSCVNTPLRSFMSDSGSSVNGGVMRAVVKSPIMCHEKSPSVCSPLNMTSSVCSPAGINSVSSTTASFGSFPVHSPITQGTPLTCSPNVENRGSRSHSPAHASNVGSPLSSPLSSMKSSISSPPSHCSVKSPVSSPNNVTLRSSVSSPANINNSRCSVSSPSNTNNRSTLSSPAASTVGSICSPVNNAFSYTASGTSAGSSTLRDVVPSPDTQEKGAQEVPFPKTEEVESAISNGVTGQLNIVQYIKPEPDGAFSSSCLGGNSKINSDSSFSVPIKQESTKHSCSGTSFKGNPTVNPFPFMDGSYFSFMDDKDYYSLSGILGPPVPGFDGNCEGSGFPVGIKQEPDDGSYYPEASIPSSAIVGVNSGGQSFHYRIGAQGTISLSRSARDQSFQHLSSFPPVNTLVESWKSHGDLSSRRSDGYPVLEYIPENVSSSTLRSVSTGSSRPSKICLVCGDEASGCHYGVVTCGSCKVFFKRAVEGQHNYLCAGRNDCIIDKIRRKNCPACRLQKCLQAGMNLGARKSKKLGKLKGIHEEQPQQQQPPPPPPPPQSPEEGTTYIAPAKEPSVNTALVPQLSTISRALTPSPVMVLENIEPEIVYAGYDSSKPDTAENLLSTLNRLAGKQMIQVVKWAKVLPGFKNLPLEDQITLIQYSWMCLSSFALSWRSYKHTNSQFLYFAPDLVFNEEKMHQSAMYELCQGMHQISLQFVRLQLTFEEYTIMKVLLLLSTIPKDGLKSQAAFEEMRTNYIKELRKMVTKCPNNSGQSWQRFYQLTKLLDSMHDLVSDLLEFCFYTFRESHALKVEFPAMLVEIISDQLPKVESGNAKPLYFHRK
In short: (§1)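 Human steroid receptor (PR, MR, AR, ERα) binding measured by radioligand displacement, with IC50s determined in duplicate. Values without a range come from a single experiment, and values with a range are geometric means of repeat experiments.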

Glucocorticoid receptor [5] = biological target: T1, Glucocorticoid receptor; experiment: Displacement of [3H]dexamethasone from human Glucocorticoid receptor (GR); Value ranges from 1382-1049 nM
In short: (§2)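 Binding to human GR; IC50 reported as the geometric mean of two experiments (three for some values), each run in duplicate, with the range of the experiments given.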

Progesterone receptor = biological target: T4, Progesterone receptor (Homo sapiens, UniProt P06401); experiment: Displacement of [3H]progesterone from human Progesterone receptor
T4 sequence (P06401 whole entry): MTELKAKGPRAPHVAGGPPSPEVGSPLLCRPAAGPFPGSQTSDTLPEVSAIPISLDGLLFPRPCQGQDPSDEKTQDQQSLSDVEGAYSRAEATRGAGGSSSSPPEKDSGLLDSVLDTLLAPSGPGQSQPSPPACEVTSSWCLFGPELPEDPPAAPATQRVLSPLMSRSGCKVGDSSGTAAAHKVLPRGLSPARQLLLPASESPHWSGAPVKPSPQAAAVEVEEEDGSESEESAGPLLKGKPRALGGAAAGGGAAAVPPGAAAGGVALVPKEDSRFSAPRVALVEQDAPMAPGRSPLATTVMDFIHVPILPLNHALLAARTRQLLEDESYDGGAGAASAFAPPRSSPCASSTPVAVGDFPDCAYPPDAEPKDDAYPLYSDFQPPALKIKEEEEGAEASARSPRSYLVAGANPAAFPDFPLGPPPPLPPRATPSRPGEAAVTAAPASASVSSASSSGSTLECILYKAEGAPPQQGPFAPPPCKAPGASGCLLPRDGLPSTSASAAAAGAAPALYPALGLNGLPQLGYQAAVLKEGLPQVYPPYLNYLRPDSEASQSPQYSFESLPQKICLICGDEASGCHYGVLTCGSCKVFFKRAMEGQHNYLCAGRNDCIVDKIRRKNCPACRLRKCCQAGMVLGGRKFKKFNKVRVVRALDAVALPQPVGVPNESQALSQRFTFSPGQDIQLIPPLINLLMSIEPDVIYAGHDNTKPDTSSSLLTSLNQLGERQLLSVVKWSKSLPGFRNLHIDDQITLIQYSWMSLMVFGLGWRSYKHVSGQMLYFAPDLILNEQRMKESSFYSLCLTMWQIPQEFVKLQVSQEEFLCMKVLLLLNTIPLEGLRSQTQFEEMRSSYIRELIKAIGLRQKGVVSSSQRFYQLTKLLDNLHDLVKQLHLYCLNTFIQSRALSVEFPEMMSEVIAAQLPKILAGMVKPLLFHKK
In short: as §1

Glucocorticoid receptor [6] = biological target: T1, Glucocorticoid receptor; remark: listed apart in the source
Glucocorticoid receptor [7] = biological target: T1, Glucocorticoid receptor; experiment: Displacement of [3H]dexamethasone from human Glucocorticoid receptor (GR); Value ranges from 1428-1433 nM
In short: as §2

Glucocorticoid receptor [8] = biological target: T1, Glucocorticoid receptor; experiment: Displacement of [3H]dexamethasone from human Glucocorticoid receptor (GR); […]
Glucocorticoid receptor [9] = biological target: T1, Glucocorticoid receptor; experiment: Displacement of [3H]dexamethasone from human Glucocorticoid receptor (GR); Value ranges from 159-161 nM
In short: as §2

Glucocorticoid receptor [10] = biological target: T1, Glucocorticoid receptor; experiment: Displacement of [3H]dexamethasone from human Glucocorticoid receptor (GR); Value ranges from 5-6 nM
In short: as §2

Glucocorticoid receptor [11] = biological target: T1, Glucocorticoid receptor; experiment: Displacement of [3H]dexamethasone from human Glucocorticoid receptor (GR); Value ranges from 3-4 nM
In short: as §2

Compound: COc1cccc2c1-c1ccc(NS(C)(=O)=O)cc1C(c1cccnc1)O2 (configuration not stated)
IC50 (Glucocorticoid receptor [1]): 460 nM

Compound: COc1cccc2c1-c1ccc(NC(=O)c3ccccc3)cc1C(c1ccccc1)O2 (configuration not stated)
IC50 (Glucocorticoid receptor [3]): 289 nM
IC50 (Glucocorticoid receptor [6]): 404 nM

Compound: CCC(=O)Nc1ccc2c(c1)C(c1ccccc1)Oc1cccc(OC)c1-2 (configuration not stated)
IC50 (Glucocorticoid receptor [3]): 124 nM
IC50 (Glucocorticoid receptor [9]): 160 nM

Compound: COc1cccc(C2Oc3cccc(OC)c3-c3ccc(NS(C)(=O)=O)cc32)c1 (configuration not stated)
IC50 (Glucocorticoid receptor [10]): 6 nM
IC50 (Glucocorticoid receptor [3]): 122 nM

Next, values leading:

IC50 (Androgen receptor): > 10000 nM
IC50 (Glucocorticoid receptor [2]): 2 nM
IC50 (Glucocorticoid receptor [3]): 78 nM
IC50 [4]: 1220 nM
Compound: COc1cccc2c1-c1ccc(NS(C)(=O)=O)cc1C(c1cc(C)cc(C)c1)O2 (configuration not stated)

IC50 (Glucocorticoid receptor [5]): 1200 nM
Compound: COC(=O)c1cccc2c1-c1ccc(NS(C)(=O)=O)cc1C(c1ccccc1)O2 (configuration not stated)

IC50 (Androgen receptor): > 10000 nM
IC50 (Glucocorticoid receptor [2]): 1 nM
IC50 (Glucocorticoid receptor [3]): 21 nM
IC50 [4]: 333 nM
IC50 (Progesterone receptor): 236 nM
Compound: COc1cccc2c1-c1ccc(NS(C)(=O)=O)cc1C(c1cccc(C)c1)O2 (configuration not stated)

IC50 (Glucocorticoid receptor [7]): 1430 nM
Compound: COc1cccc2c1-c1ccc(NS(C)(=O)=O)cc1C(c1ccccn1)O2 (configuration not stated)

IC50 (Glucocorticoid receptor [8]): 47 nM
IC50 (Glucocorticoid receptor [3]): 630 nM
Compound: COc1cccc2c1-c1ccc(NS(C)(=O)=O)cc1C(C1CCCCC1)O2 (configuration not stated)

IC50 (Glucocorticoid receptor [11]): 3 nM
IC50 (Glucocorticoid receptor [3]): 378 nM
Compound: COc1cccc2c1-c1ccc(NS(C)(=O)=O)cc1C(c1ccc(Cl)c(Cl)c1)O2 (configuration not stated)

From ChEMBL document CHEMBL1147539, “Synthesis and biological evaluation of novel, selective, nonsteroidal glucocorticoid receptor antagonists” (Bioorg Med Chem Lett, 2004)
